{
  "source": "ChEMBL document CHEMBL3091462",
  "about": "(J Nat Prod, 2013)",
  "key": {"[1]": {"tested_on": "SW-620", "assay": "Cytotoxicity against human SW620 cells assessed as cell viability at 0.1 to 2 uM after 24 to 72 hrs", "assay_type": "functional, cell-based", "procedure,_shortened": "(§1)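 Cells seeded at 10^5 per well in RPMI 1640/10% FBS at 37 °C. Subconfluent cells exposed to 0, 0.1, 0.5, 1, 2, 5 or 10 μM for 48 h, or to 10 μM for 24, 48 and 72 h; ethanol vehicle, at most 0.01% v/v final. Cells trypsinized and counted by hemocytometer. Viability as % of control, means ± SD, three experiments in triplicate.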"}, "[2]": {"tested_on": "SW-620", "assay": "Effect on p57 expression in p53 deficient human SW620 cells at 0.5 to 10 uM after 24 hrs by immunoblotting", "assay_type": "functional, cell-based"}, "[3]": {"tested_on": "HCT-116", "assay": "Induction of apoptosis in human HCT116 cells assessed as increase of Bax protein expression after 24 hrs by immunoblotting", "assay_type": "functional, cell-based", "procedure,_shortened": "(§2)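 HCT-116 or SW-620 cells treated with 0–10 μM for 24 h, lysed, and run on 15% SDS-PAGE immunoblots. Probed for Bcl-2 (1:1000), Bax (1:500), caspase-9/-3 and their cleaved forms (1:1000), and β-actin (1:1000). Bands quantified by densitometry; means ± SD of three experiments in duplicate.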"}, "[4]": {"tested_on": "HCT-116", "assay": "Induction of apoptosis in human HCT116 cells at 10 uM after 48 hrs using Annexin V-FITC and propidium iodide staining by flow cytometry (reference value: 7.6 +/- 3%)", "assay_type": "functional", "procedure,_shortened": "(§3)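 Subconfluent cells in RPMI 1640 + 10% FBS treated with 0–10 μM for 48 h. Harvested cells incubated 10 min with FITC-annexin V/PI, then analysed by flow cytometry (488/525 nm for annexin V-FITC, 488/675 nm for PI). Reported as % apoptotic cells, means ± SD of three experiments in triplicate.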"}, "[5]": {"tested_on": "HCT-116", "assay": "Cytotoxicity against human HCT116 cells expressing p21 siRNA at 10 uM after 24 hrs by trypan blue staining", "assay_type": "functional, cell-based", "procedure,_shortened": "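Cells plated at 5 × 10^4 per well and transfected 4 h with 100 nM p21 or scrambled siRNA in OPTI-MEM, then grown 24 h in complete medium. Exposed to 10 μM for 24 h. Viability by trypan blue exclusion and direct counting. Means ± SD, three experiments in triplicate, compared with the scrambled-siRNA group.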"}, "[6]": {"tested_on": "HCT-116", "assay": "Cytotoxicity against human HCT116 cells after 24 to 72 hrs", "assay_type": "functional, cell-based", "procedure,_shortened": "as §1"}, "[7]": {"tested_on": "SW-620", "assay": "Cell cycle arrest in human SW620 cells assessed as accumulation at G2/M phase at 10 uM after 48 hrs using propidium iodide staining by flow cytometry (reference value: 9.1 +/- 0.3%)", "assay_type": "functional"}, "[8]": {"tested_on": "SW-620", "assay": "Cell cycle arrest in human SW620 cells assessed as accumulation at S phase at 2 uM after 48 hrs using propidium iodide staining by flow cytometry (reference value: 43.1 +/- 1%)", "assay_type": "functional"}, "[9]": {"tested_on": "HCT-116", "assay": "Cell cycle arrest in human HCT116 cells assessed as accumulation at G2/M phase at 0.5 uM after 48 hrs using propidium iodide staining by flow cytometry (reference value: 7.1 +/- 0.3%)", "assay_type": "functional"}, "[10]": {"tested_on": "HCT-116", "assay": "Induction of apoptosis in human HCT116 cells assessed as increase of expression of cleaved caspase-9 and caspase-3 after 24 hrs by immunoblotting", "assay_type": "functional, cell-based", "procedure,_shortened": "as §2"}, "[11]": {"tested_on": "SW-620", "assay": "Cytotoxicity against human SW620 cells expressing p21 siRNA at 10 uM after 24 hrs by trypan blue staining", "assay_type": "functional, cell-based", "procedure,_shortened": "(§4)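 Cells plated at 5 × 10^4 per well and transfected with 100 nM scrambled or p21 siRNA in OPTI-MEM for 4 h. Complete RPMI medium was added and cells grown a further 24 h, then exposed to 10 μM for 24 h. Viability measured by direct count after trypan blue staining. Morphology viewed by phase-contrast at 200×. Means ± SD, three experiments in triplicate.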"}, "[12]": {"tested_on": "HCT-116", "assay": "Induction of apoptosis in human HCT116 cells expressing p21 siRNA assessed as change in cell morphology at 10 uM after 24 hrs by phase-contrast microscopic analysis", "assay_type": "functional, cell-based", "procedure,_shortened": "as §4"}, "[13]": {"tested_on": "SW-620", "assay": "Cell cycle arrest in human SW620 cells assessed as accumulation at S phase at 0.5 uM after 48 hrs using propidium iodide staining by flow cytometry (reference value: 43.1 +/- 1%)", "assay_type": "functional"}, "[14]": {"tested_on": "HCT-116", "assay": "Induction of apoptosis in human HCT116 cells expressing p21 siRNA assessed as increase of expression of cleaved caspase-9 and caspase-3 at 10 uM after 24 hrs by immunoblotting", "assay_type": "functional, cell-based", "procedure,_shortened": "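Cells transfected with 100 nM scrambled or p21 siRNA for 4 h, then grown 24 h in complete medium and treated with 10 μM for 24 h. p21, caspase-9/-3 and cleaved forms analysed by 15% SDS-PAGE immunoblot with densitometry. Means ± SD, three experiments in triplicate.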"}, "[15]": {"tested_on": "HCT-116", "assay": "Antitumor activity against human HCT116 cells xenografted in BALB/c-nude mouse assessed as reduction of tumor volume at 100 mg/kg, po administered every other day from day 2 to 21", "assay_type": "functional, organism-based", "parameters": "dose 100 mg/kg", "procedure,_shortened": "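Male BALB/c-nude mice; 2 × 10^6 tumour cells in 0.2 mL PBS injected intradermally into the flank on day 0, n = 10 per group. Oral dosing every other day for 3 weeks, starting 2 days after inoculation. Caliper tumour volume = (width)2 × length/2, measured periodically. Tumours excised and weighed at day 21. Means ± SE.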"}, "[16]": {"tested_on": "SW-620", "assay": "Induction of apoptosis in human SW620 cells at 10 uM after 48 hrs using Annexin V-FITC and propidium iodide staining by flow cytometry (reference value: 3.8 +/- 2.1%)", "assay_type": "functional", "procedure,_shortened": "as §3"}, "[17]": {"tested_on": "HCT-116", "assay": "Cell cycle arrest in human HCT116 cells assessed as accumulation at S phase at 0.5 uM after 48 hrs using propidium iodide staining by flow cytometry (reference value: 36.3 +/- 1.7%)", "assay_type": "functional"}, "[18]": {"tested_on": "SW-620", "assay": "Cell cycle arrest in human SW620 cells assessed as accumulation at S phase at 10 uM after 48 hrs using propidium iodide staining by flow cytometry (reference value: 43.1 +/- 1%)", "assay_type": "functional"}, "[19]": {"tested_on": "HCT-116", "assay": "Induction of apoptosis in human HCT116 cells at 5 uM after 48 hrs using Annexin V-FITC and propidium iodide staining by flow cytometry (reference value: 7.6 +/- 3%)", "assay_type": "functional", "procedure,_shortened": "as §3"}, "[20]": {"tested_on": "SW-620", "assay": "Induction of apoptosis in human SW620 cells assessed as increase of expression of cleaved caspase-9 and caspase-3 after 24 hrs by immunoblotting", "assay_type": "functional, cell-based", "procedure,_shortened": "as §2"}, "[21]": {"tested_on": "HCT-116", "assay": "Cell cycle arrest in human HCT116 cells assessed as accumulation at G0/G1 phase at 1 uM after 48 hrs using propidium iodide staining by flow cytometry (reference value: 56.7 +/- 1.9%)", "assay_type": "functional"}, "[22]": {"tested_on": "HCT-116", "assay": "Cell cycle arrest in human HCT116 cells assessed as accumulation at S phase at 10 uM after 48 hrs using propidium iodide staining by flow cytometry (reference value: 36.3 +/- 1.7%)", "assay_type": "functional"}, "[23]": {"tested_on": "HCT-116", "assay": "Cell cycle arrest in human HCT116 cells assessed as accumulation at S phase at 0.1 uM after 48 hrs using propidium iodide staining by flow cytometry (reference value: 36.3 +/- 1.7%)", "assay_type": "functional"}, "[24]": {"tested_on": "HCT-116", "assay": "Cell cycle arrest in human HCT116 cells assessed as accumulation at S phase after 48 hrs using propidium iodide staining by flow cytometry", "assay_type": "functional, cell-based"}, "[25]": {"tested_on": "SW-620", "assay": "Cytotoxicity against human SW620 cells after 24 to 72 hrs", "assay_type": "functional, cell-based", "procedure,_shortened": "as §1"}, "[26]": {"tested_on": "HCT-116", "assay": "Cell cycle arrest in human HCT116 cells assessed as accumulation at G2/M phase at 5 uM after 48 hrs using propidium iodide staining by flow cytometry (reference value: 7.1 +/- 0.3%)", "assay_type": "functional"}},
  "note": "Activity calls are given as the source filed them. The calls are words filed in the database; no cut-off is given here.",
  "data": [
    {"compound": "CC(C)c1cccc(=O)c(O)c1", "note": "[HINOKITIOL]", "values": [
      {"measurement": "Activity", "setting": "[1]", "result": "Active"},
      {"measurement": "Activity", "setting": "[2]", "result": "inactive"},
      {"measurement": "Activity", "setting": "[3]", "result": "Dose-dependent effect"},
      {"measurement": "Activity", "setting": "[4]", "result": 24.7, "unit": "%"},
      {"measurement": "Activity", "setting": "[5]", "result": "inactive"},
      {"measurement": "IC50", "setting": "[6]", "result": 4.5, "unit": "µM"},
      {"measurement": "growth inhibition (GI)", "setting": "[6]", "result": "Dose-dependent effect"},
      {"measurement": "Activity", "setting": "[7]", "result": 1.5, "unit": "%"},
      {"measurement": "Activity", "setting": "[8]", "result": 52.4, "unit": "%"},
      {"measurement": "Activity", "setting": "[9]", "result": 8, "unit": "%"},
      {"measurement": "Activity", "setting": "[10]", "result": "Dose-dependent effect"},
      {"measurement": "Activity", "setting": "[11]", "result": "inactive"},
      {"measurement": "Activity", "setting": "[12]", "result": "inactive"},
      {"measurement": "Activity", "setting": "[13]", "result": 43.3, "unit": "%"},
      {"measurement": "Activity", "setting": "[14]", "result": "inactive"},
      {"measurement": "Activity", "setting": "[15]", "result": "Active"},
      {"measurement": "Activity", "setting": "[16]", "result": 80.3, "unit": "%"},
      {"measurement": "Activity", "setting": "[17]", "result": 35.4, "unit": "%"},
      {"measurement": "Activity", "setting": "[18]", "result": 87, "unit": "%"},
      {"measurement": "Activity", "setting": "[19]", "result": 15.6, "unit": "%"},
      {"measurement": "Activity", "setting": "[20]", "result": "Dose-dependent effect"},
      {"measurement": "Activity", "setting": "[21]", "result": 55.1, "unit": "%"},
      {"measurement": "Activity", "setting": "[22]", "result": 53.8, "unit": "%"},
      {"measurement": "Activity", "setting": "[23]", "result": 34.4, "unit": "%"},
      {"measurement": "Activity", "setting": "[24]", "result": "Dose-dependent effect"},
      {"measurement": "IC50", "setting": "[25]", "result": 4.4, "unit": "µM"},
      {"measurement": "growth inhibition (GI)", "setting": "[25]", "result": "Dose-dependent effect"},
      {"measurement": "Activity", "setting": "[26]", "result": 11.9, "unit": "%"}
    ]}
  ]
}
